Measured values published in ChEMBL document CHEMBL1687823, “PA-824 exhibits time-dependent activity in a murine model of tuberculosis” (Antimicrob Agents Chemother, 2011).

Key:
Format in all cases: functional
[1] = system: Mycobacterium tuberculosis; assay: fT>MIC for >= 1 log reduction in CFU count in Mycobacterium tuberculosis H37Rv in using simulated dose of at 200 mg assessed as time during compound concentration exceeds MIC of 0.25000 ug/ml assuming 7% unbound compound concentration by one compartment human pharmacokinetic model
Summary of the method: (§1)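 A one-compartment PK model was fitted to human data to get median parameters. It simulated steady-state total and free concentrations for 100, 200 or 400 mg once daily, assuming 5, 7, 10 or 15% unbound drug. Free T>MIC was computed against MICs of 0.03125–0.25 µg/ml and compared with the mouse-derived T>MIC target for 1-log10 kill.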

[2] = system: Mycobacterium tuberculosis; assay: fT>MIC for >= 1 log reduction in CFU count in Mycobacterium tuberculosis H37Rv in using simulated dose of at 400 mg assessed as time during compound concentration exceeds MIC of 0.25000 ug/ml assuming 5% unbound compound concentration by one compartment human pharmacokinetic model
Summary of the method: (§2)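 Human steady-state simulation: one-compartment PK model fitted to patient data, chosen by AIC. Median PK parameters used to simulate total and free concentrations, assuming 5, 7, 10 or 15% unbound, for 100, 200 and 400 mg once daily. Free levels compared with MICs of 0.03125 to 0.25 µg/ml to give %T>MIC; T>MIC is the cumulative percentage of the dosing interval above MIC.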

[3] = system: Mycobacterium tuberculosis; assay: fT>MIC for >= 1 log reduction in CFU count in Mycobacterium tuberculosis H37Rv in using simulated dose of at 400 mg assessed as time during compound concentration exceeds MIC of 0.03125 ug/ml assuming 5% unbound compound concentration by one compartment human pharmacokinetic model; summary of the method: as §1
[4] = system: Mycobacterium tuberculosis; assay: fT>MIC for >= 1 log reduction in CFU count in Mycobacterium tuberculosis H37Rv in using simulated dose of at 200 mg assessed as time during compound concentration exceeds MIC of 0.06250 ug/ml assuming 5% unbound compound concentration by one compartment human pharmacokinetic model; summary of the method: as §1
[5] = system: Mycobacterium tuberculosis; assay: fT>MIC for >= 1 log reduction in CFU count in Mycobacterium tuberculosis H37Rv in using simulated dose of at 200 mg assessed as time during compound concentration exceeds MIC of 0.12500 ug/ml assuming 15% unbound compound concentration by one compartment human pharmacokinetic model; summary of the method: as §1
[6] = system: Mycobacterium tuberculosis; assay: fT>MIC for >= 1 log reduction in CFU count in Mycobacterium tuberculosis H37Rv in using simulated dose of at 200 mg assessed as time during compound concentration exceeds MIC of 0.25000 ug/ml assuming 10% unbound compound concentration by one compartment human pharmacokinetic model; summary of the method: as §1
[7] = system: Mycobacterium tuberculosis; assay: fT>MIC for >= 1 log reduction in CFU count in Mycobacterium tuberculosis H37Rv in using simulated dose of at 400 mg assessed as time during compound concentration exceeds MIC of 0.25000 ug/ml assuming 7% unbound compound concentration by one compartment human pharmacokinetic model; summary of the method: as §2
[8] = system: Mycobacterium tuberculosis; assay: fT>MIC for >= 1 log reduction in CFU count in Mycobacterium tuberculosis H37Rv in using simulated dose of at 400 mg assessed as time during compound concentration exceeds MIC of 0.06250 ug/ml assuming 15% unbound compound concentration by one compartment human pharmacokinetic model; summary of the method: as §1
[9] = system: Mycobacterium tuberculosis; assay: fT>MIC for >= 1 log reduction in CFU count in Mycobacterium tuberculosis H37Rv in using simulated dose of at 400 mg assessed as time during compound concentration exceeds MIC of 0.06250 ug/ml assuming 7% unbound compound concentration by one compartment human pharmacokinetic model; summary of the method: as §2
[10] = system: Mycobacterium tuberculosis; assay: fT>MIC for >= 1 log reduction in CFU count in Mycobacterium tuberculosis H37Rv in using simulated dose of at 200 mg assessed as time during compound concentration exceeds MIC of 0.12500 ug/ml assuming 5% unbound compound concentration by one compartment human pharmacokinetic model; summary of the method: as §1
[11] = system: Mycobacterium tuberculosis; assay: fT>MIC for >= 1 log reduction in CFU count in Mycobacterium tuberculosis H37Rv in using simulated dose of at 400 mg assessed as time during compound concentration exceeds MIC of 0.06250 ug/ml assuming 5% unbound compound concentration by one compartment human pharmacokinetic model; summary of the method: as §2
[12] = system: Mycobacterium tuberculosis; assay: fT>MIC for >= 1 log reduction in CFU count in Mycobacterium tuberculosis H37Rv in using simulated dose of at 400 mg assessed as time during compound concentration exceeds MIC of 0.12500 ug/ml assuming 15% unbound compound concentration by one compartment human pharmacokinetic model; summary of the method: as §2
[13] = system: Mycobacterium tuberculosis; assay: fT>MIC for >= 1 log reduction in CFU count in Mycobacterium tuberculosis H37Rv in using simulated dose of at 100 mg assessed as time during compound concentration exceeds MIC of 0.03125 ug/ml assuming 7% unbound compound concentration by one compartment human pharmacokinetic model; summary of the method: as §1
[14] = system: Mycobacterium tuberculosis; assay: fT>MIC for >= 1 log reduction in CFU count in Mycobacterium tuberculosis H37Rv in using simulated dose of at 100 mg assessed as time during compound concentration exceeds MIC of 0.03125 ug/ml assuming 10% unbound compound concentration by one compartment human pharmacokinetic model; summary of the method: as §1
[15] = system: Mycobacterium tuberculosis; assay: fT>MIC for >= 1 log reduction in CFU count in Mycobacterium tuberculosis H37Rv in using simulated dose of at 200 mg assessed as time during compound concentration exceeds MIC of 0.12500 ug/ml assuming 7% unbound compound concentration by one compartment human pharmacokinetic model; summary of the method: as §1
[16] = system: Mycobacterium tuberculosis; assay: fT>MIC for >= 1 log reduction in CFU count in Mycobacterium tuberculosis H37Rv in using simulated dose of at 100 mg assessed as time during compound concentration exceeds MIC of 0.06250 ug/ml assuming 10% unbound compound concentration by one compartment human pharmacokinetic model; summary of the method: as §1
[17] = system: Mycobacterium tuberculosis; assay: fT>MIC for >= 1 log reduction in CFU count in Mycobacterium tuberculosis H37Rv in using simulated dose of at 200 mg assessed as time during compound concentration exceeds MIC of 0.06250 ug/ml assuming 10% unbound compound concentration by one compartment human pharmacokinetic model; summary of the method: as §1
[18] = system: Mycobacterium tuberculosis; assay: fT>MIC for >= 1 log reduction in CFU count in Mycobacterium tuberculosis H37Rv in using simulated dose of at 200 mg assessed as time during compound concentration exceeds MIC of 0.03125 ug/ml assuming 15% unbound compound concentration by one compartment human pharmacokinetic model; summary of the method: as §1
[19] = system: Mycobacterium tuberculosis; assay: Antimicrobial activity against Mycobacterium tuberculosis H37Rv infected in single po dosed BALB/c mouse assessed as reduction in lung CFU count
[20] = system: Mycobacterium tuberculosis; assay: fT>MIC for >= 1 log reduction in CFU count in Mycobacterium tuberculosis H37Rv in using simulated dose of at 100 mg assessed as time during compound concentration exceeds MIC of 0.03125 ug/ml assuming 15% unbound compound concentration by one compartment human pharmacokinetic model; summary of the method: as §1
[21] = system: Mycobacterium tuberculosis; assay: fT>MIC for >= 1 log reduction in CFU count in Mycobacterium tuberculosis H37Rv in using simulated dose of at 200 mg assessed as time during compound concentration exceeds MIC of 0.06250 ug/ml assuming 7% unbound compound concentration by one compartment human pharmacokinetic model; summary of the method: as §1

O=[N+]([O-])c1cn2c(n1)OC[C@@H](OCc1ccc(OC(F)(F)F)cc1)C2 [PRETOMANID]
fT>MIC [1]: 0% | fT>MIC [2]: 0% | fT>MIC [3]: 100% | fT>MIC [4]: 46% | fT>MIC [5]: 67% | fT>MIC [6]: 0% | fT>MIC [7]: 4% | fT>MIC [8]: 100% | fT>MIC [9]: 100% | fT>MIC [10]: 0% | fT>MIC [11]: 100% | fT>MIC [12]: 100% | fT>MIC [13]: 67% | fT>MIC [14]: 100% | fT>MIC [15]: 4% | fT>MIC [16]: 46% | fT>MIC [17]: 100% | fT>MIC [18]: 100% | MBC [19]: 100 mg/kg | fT>MIC [20]: 100% | fT>MIC [21]: 67%
